In brackets after ≈: the same amount, converted by molar mass. Activity calls are given as the source filed them. No cut-off for these calls is given here.
Columns and labels:
Staphylococcus aureus [1] = test: Antibacterial activity against Staphylococcus aureus after 24 hrs by agar disk diffusion assay; type: functional
In short: (§1)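 Agar well diffusion on nutrient agar against Gram-positive clinical isolates (PSG Hospital, Coimbatore). Compounds in DMSO tested at 0 (control), 25, 50, 75, 100; DMSO as solvent and negative control; ciprofloxacin ([…]) as positive control. Plates incubated 37 ± 2 °C, 24 h; zone of inhibition diameter read in mm.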

Enterococcus faecalis [2] = test: Antibacterial activity against Enterococcus faecalis after 24 hrs by agar disk diffusion assay; type: functional; in short: as §1
Escherichia coli [3] = test: Antibacterial activity against Escherichia coli after 24 hrs by agar disk diffusion assay; type: functional
In short: (§2)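 Gram-negative clinical isolates (PSG Hospital, Coimbatore) tested by agar well diffusion on nutrient agar. Compounds dissolved in DMSO at 0 (control), 25, 50, 75, 100; DMSO was the negative control and ciprofloxacin ([…]) the positive control. Incubation 37 ± 2 °C for 24 h, then inhibition zone diameter measured in mm.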

Klebsiella pneumoniae [4] = test: Antibacterial activity against Klebsiella pneumoniae after 24 hrs by agar disk diffusion assay; type: functional; in short: as §2
Staphylococcus aureus [5] = test: Antibacterial activity against Staphylococcus aureus at 30 ug/ml after 24 hrs by agar disk diffusion assay; conditions: read-out: DIZ
Enterococcus faecalis [6] = test: Antibacterial activity against Enterococcus faecalis at 30 ug/ml after 24 hrs by agar disk diffusion assay; conditions: read-out: DIZ
Escherichia coli [7] = test: Antibacterial activity against Escherichia coli at 30 ug/ml after 24 hrs by agar disk diffusion assay; conditions: read-out: DIZ
Klebsiella pneumoniae [8] = test: Antibacterial activity against Klebsiella pneumoniae at 30 ug/ml after 24 hrs by agar disk diffusion assay; conditions: read-out: DIZ
Staphylococcus aureus [9] = test: Antibacterial activity against Staphylococcus aureus at 100 ug/ml after 24 hrs by agar disk diffusion assay; type: functional; conditions: read-out: DIZ; in short: as §1
Enterococcus faecalis [10] = test: Antibacterial activity against Enterococcus faecalis at 100 ug/ml after 24 hrs by agar disk diffusion assay; type: functional; conditions: read-out: DIZ; in short: as §1
Escherichia coli [11] = test: Antibacterial activity against Escherichia coli at 100 ug/ml after 24 hrs by agar disk diffusion assay; type: functional; conditions: read-out: DIZ; in short: as §2
Klebsiella pneumoniae [12] = test: Antibacterial activity against Klebsiella pneumoniae at 100 ug/ml after 24 hrs by agar disk diffusion assay; type: functional; conditions: read-out: DIZ; in short: as §2
Aspergillus niger [13] = test: Antifungal activity against Aspergillus niger at 100 ug/ml after 48 hrs by agar disk diffusion assay; type: functional; conditions: read-out: DIZ
In short: (§3)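 Fungal isolates (PSG Hospital, Coimbatore) grown on Sabouraud dextrose agar; agar well diffusion with compounds in DMSO at 0 (control), 25, 50, 75, 100. DMSO negative control, fluconazole ([…]) positive control. Plates held 28 ± 2 °C for 48 h; zone of inhibition diameter recorded in mm.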

Candida albicans [14] = test: Antifungal activity against Candida albicans at 100 ug/ml after 48 hrs by agar disk diffusion assay; type: functional; conditions: read-out: DIZ; in short: as §3
Aspergillus niger [15] = test: Antifungal activity against Aspergillus niger after 48 hrs by agar disk diffusion assay; type: functional; in short: as §3
Candida albicans [16] = test: Antifungal activity against Candida albicans after 48 hrs by agar disk diffusion assay; type: functional; in short: as §3
[17] = test system: Radical scavenging activity; test: Antioxidant activity assessed as DPPH radical scavenging activity after 30 mins by micro plate reader; type: functional
In short: (§4)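 DPPH assay: various compound concentrations brought to volume with ethanol, mixed with 0.1 mM ethanolic DPPH alongside vitamin C standard; shaken 30 min at 24 °C, absorbance read at 517 nm; concentration giving 50% decrease determined.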

A549 = test: Cytotoxicity against human A549 cells up to 50 ug/ml after 48 hrs by SRB assay; type: functional, cell-based
In short: (§5)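 Cells in RPMI-1640 with 10% heat-inactivated FBS, 1 mM NaHCO3, 2 mM L-glutamine, 37 °C, 5% CO2; seeded (B16F10 5 × 10⁴ cells/mL, others 1 × 10⁵ cells/mL), 24 h, then compounds in DMSO at 1.56–50 for 48 h, triplicate wells. TCA fixation, SRB staining 30 min, tris extraction, OD 520 nm; IC50 by linear regression, mean ± SD of three independent experiments; cisplatin positive control.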

B16-F10 [18] = test: Cytotoxicity against mouse B16F10 cells up to 50 ug/ml after 48 hrs by SRB assay; type: functional, cell-based; in short: as §5
HCT-15 [19] = test: Cytotoxicity against human HCT15 cells up to 50 ug/ml after 48 hrs by SRB assay; type: functional, cell-based; in short: as §5
[20] = Cytotoxicity against human SK-MEL-12 cells up to 50 ug/ml after 48 hrs by SRB assay; type: functional, cell-based; in short: as §5
SK-OV-3 = test: Cytotoxicity against human SKOV3 cells up to 50 ug/ml after 48 hrs by SRB assay; type: functional, cell-based; in short: as §5
Aspergillus niger [21] = test: Antifungal activity against Aspergillus niger at 30 ug/ml after 48 hrs by agar disk diffusion assay; type: functional; conditions: read-out: DIZ
In short: (§6)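 Agar well diffusion on Sabouraud dextrose agar; fungal strains obtained from a hospital. Compounds dissolved in DMSO, with DMSO as negative control and fluconazole ([…]) as positive control. Plates incubated at 28 ± 2 °C for 48 h. Activity taken as the diameter of the inhibition zone, in mm.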

Candida albicans [22] = test: Antifungal activity against Candida albicans AT 30 ug/ml after 48 hrs by agar disk diffusion assay; type: functional; conditions: read-out: DIZ; in short: as §6
Staphylococcus aureus [23] = test: Antibacterial activity against Staphylococcus aureus at 50 ug/ml after 24 hrs by agar disk diffusion assay; type: functional; conditions: read-out: DIZ; in short: as §1
Enterococcus faecalis [24] = test: Antibacterial activity against Enterococcus faecalis at 50 ug/ml after 24 hrs by agar disk diffusion assay; type: functional; conditions: read-out: DIZ; in short: as §1
Escherichia coli [25] = test: Antibacterial activity against Escherichia coli at 50 ug/ml after 24 hrs by agar disk diffusion assay; type: functional; conditions: read-out: DIZ; in short: as §2
Klebsiella pneumoniae [26] = test: Antibacterial activity against Klebsiella pneumoniae at 50 ug/ml after 24 hrs by agar disk diffusion assay; type: functional; conditions: read-out: DIZ; in short: as §2
Aspergillus niger [27] = test: Antifungal activity against Aspergillus niger at 50 ug/ml after 48 hrs by agar disk diffusion assay; type: functional; conditions: read-out: DIZ; in short: as §3
Candida albicans [28] = test: Antifungal activity against Candida albicans at 50 ug/ml after 48 hrs by agar disk diffusion assay; type: functional; conditions: read-out: DIZ; in short: as §3
B16-F10 [29] = test: Cytotoxicity against mouse B16F10 cells after 48 hrs by SRB assay; type: functional, cell-based; conditions: B16-F10, 48 h; in short: as §5
HCT-15 [30] = test: Cytotoxicity against human HCT15 cells after 48 hrs by SRB assay; type: functional, cell-based; conditions: HCT-15, 48 h; in short: as §5
[31] = test system: Radical scavenging activity; test: Antioxidant activity assessed as DPPH radical scavenging activity upto 600 mg/ml after 30 mins by micro plate reader; type: functional; in short: as §4

Compound	MIC (Staphylococcus aureus [1]) [µg/mL]	MIC (Enterococcus faecalis [2]) [µg/mL]	MIC (Escherichia coli [3]) [µg/mL]	MIC (Klebsiella pneumoniae [4]) [µg/mL]	MIC (Aspergillus niger [15]) [µg/mL]	MIC (Candida albicans [16]) [µg/mL]	IC50 (A549)	IC50 [20]	IC50 (SK-OV-3)	further results
O=C(O)c1cn(C2CC2)c2cc(N3CCNCC3)c(F)cc2c1=O [CIPROFLOXACIN]	12.5 (≈ 37.7 µM)	12.5 (≈ 37.7 µM)	12.5 (≈ 37.7 µM)	12.5 (≈ 37.7 µM)	–	–	–	–	–	zone of inhibition at 30 µg/mL (Staphylococcus aureus [5]): 28 mm; zone of inhibition at 30 µg/mL (Enterococcus faecalis [6]): 29 mm; zone of inhibition at 30 µg/mL (Escherichia coli [7]): 27 mm; zone of inhibition at 30 µg/mL (Klebsiella pneumoniae [8]): 30 mm
CCOC(=O)c1c(N)nc2c(c1-c1ccccc1)CCc1c-2[nH]c2ccc(C)cc12	100 (≈ 252 µM)	100 (≈ 252 µM)	100 (≈ 252 µM)	100 (≈ 252 µM)	> 100	> 100	Not Active	Not Active	Not Active	zone of inhibition at 100 µg/mL (Staphylococcus aureus [9]): 14 mm; zone of inhibition at 100 µg/mL (Enterococcus faecalis [10]): 15 mm; zone of inhibition at 100 µg/mL (Escherichia coli [11]): 13 mm; zone of inhibition at 100 µg/mL (Klebsiella pneumoniae [12]): 16 mm; zone of inhibition at 100 µg/mL (Aspergillus niger [13]): 4 mm; zone of inhibition at 100 µg/mL (Candida albicans [14]): 2 mm; IC50 [17]: 300.84 µg/mL (≈ 757 µM); IC50 (B16-F10 [18]): Not Active; IC50 (HCT-15 [19]): Not Active
OC(Cn1cncn1)(Cn1cncn1)c1ccc(F)cc1F [FLUCONAZOLE]	–	–	–	–	12.5 (≈ 40.8 µM)	12.5 (≈ 40.8 µM)	–	–	–	zone of inhibition at 30 µg/mL (Aspergillus niger [21]): 19 mm; zone of inhibition at 30 µg/mL (Candida albicans [22]): 22 mm
Cc1ccc2[nH]c3c(c2c1)CCc1c-3nc(N)c(C#N)c1-c1ccc(N(C)C)cc1	50 (≈ 127 µM)	50 (≈ 127 µM)	50 (≈ 127 µM)	50 (≈ 127 µM)	> 100	> 100	Not Active	Not Active	Not Active	zone of inhibition at 50 µg/mL (Staphylococcus aureus [23]): 17 mm; zone of inhibition at 50 µg/mL (Enterococcus faecalis [24]): 19 mm; zone of inhibition at 50 µg/mL (Escherichia coli [25]): 17 mm; zone of inhibition at 50 µg/mL (Klebsiella pneumoniae [26]): 18 mm; zone of inhibition at 50 µg/mL (Aspergillus niger [27]): 5 mm; zone of inhibition at 50 µg/mL (Candida albicans [28]): 9 mm; IC50 (B16-F10 [29]): 34.6 µg/mL (≈ 87.9 µM); IC50 (HCT-15 [30]): 43.5 µg/mL (≈ 111 µM); Activity [31]: inactive
